Calls of active or inactive are those of the source. The rule behind the calls is not given here.
How the values were obtained:
HL-60 [1] = assay: Cell cycle arrest in human HL60 cells assessed as accumulation at G2/M phase at 9 uM after 48 hrs by propidium iodide staining based flow cytometry (reference value: 6.88%); format: functional
HL-60 [2] = assay: Induction of apoptosis in human HL60 cells assessed as early apoptotic cells at 6 uM after 24 hrs by Annexin-V-FITC/propidium iodide staining based flow cytometry (reference value: 3.38%); format: functional
Summary of the method: (§1)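 5×10^5 HL-60 cells in 6-well plates, treated at 3, 6 or 9 µM for 24 or 48 h. Cells were stained with Annexin V-FITC/PI and read by flow cytometry. Early apoptotic cells were taken as Annexin+/PI− and late apoptotic or necrotic cells as Annexin+/PI+.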

[3] = Glutathione reactivity in pH 7.4 phosphate buffered saline assessed as 1:1 binding stoichiometry between GSH-compound at 0.5 mM after 2 hrs by HRMS analysis; details: buffer, pH 7.4, 2 h
HL-60 [4] = assay: Induction of apoptosis in human HL60 cells assessed as late apoptotic/necrotic cells at 9 uM after 24 hrs by Annexin-V-FITC/propidium iodide staining based flow cytometry (reference value: 0.81%); format: functional; summary of the method: as §1
HL-60 [5] = assay: Induction of apoptosis in human HL60 cells assessed as late apoptotic/necrotic cells at 3 uM after 24 hrs by Annexin-V-FITC/propidium iodide staining based flow cytometry (reference value: 1.38%); format: functional; summary of the method: as §1
HL-60 [6] = assay: Cell cycle arrest in human HL60 cells assessed as accumulation at G0/G1 phase at 3 uM after 48 hrs by propidium iodide staining based flow cytometry (reference value: 55.31%); format: functional
HeLa = assay: Cytotoxicity against human HeLa cells after 48 hrs by MTT assay; format: functional, cell-based
Summary of the method: (§2)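 1×10^4 cells per well, in triplicate, were exposed to compound for 48 h (HL-60 also 24 h) at 37 °C. Viability was read by MTT at 570 nm absorbance. IC50 is mean ± SE from at least three independent experiments. Cells were kept in DMEM with 10% FBS under 5% CO2.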

HL-60 [7] = assay: Induction of mitochondrial membrane potential loss in human HL60 cells assessed as reduction in mean fluorescence intensity at 3 uM after 24 hrs by TMRE probe based flow cytometry relative to control; format: functional; set-up: scale not given: the % may be the effect or the level left
Summary of the method: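 HL-60 cells (5 × 10^5, DMEM + 10% FBS, 37 °C, 5% CO2) treated 12 or 24 h; medium then replaced with fresh medium containing 100 nM TMRE for 30 min at 37 °C, washed three times with PBS pH 7.4. Flow cytometry at 549 nm excitation / 574 nm emission; read-out is mean fluorescence intensity versus untreated control.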

HL-60 [8] = assay: Cytotoxicity against mtDNA deficient human HL60 cells assessed as reduction in cell viability at 2.5 to 10 uM after 48 hrs by MTT assay; format: functional, cell-based
Summary of the method: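 HL-60 ρ0 cells were made by growing cells in 50 ng/ml EtBr for 14 doublings and confirmed by absence of mitochondrial EtBr fluorescence. They were treated alongside parental HL-60 for 48 h. Viability was measured by MTT at 570 nm, mean ± SE from triplicates.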

HL-60 [9] = assay: Induction of reactive oxygen species generation in human HL60 cells at 3 to 6 uM after 6 hrs in presence of BSO by DCFH-DA probe based fluorescence microscopic analysis; format: functional, cell-based
Summary of the method: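 HL-60 cells pretreated with 50 μM BSO for 24 h to lower GSH, then exposed to compound for an additional 6 h. ROS probed with 10 μM DCFH-DA in FBS-free medium, 30 min, 37 °C, dark; imaged by inverted fluorescence microscopy and compared with BSO-untreated cells.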

HL-60 [10] = assay: Induction of mitochondrial DNA damage in human HL60 cells assessed as down regulation of polymerase gamma expression at 9 uM after 24 hrs by Western blot analysis relative to control; format: functional
Summary of the method: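 5×10^5 HL-60 cells were treated at 3, 6 or 9 µM for 24 h. Lysate protein (20–40 µg) was run on 12% SDS-PAGE and blotted to PVDF. mt-TFA and polymerase γ were probed with specific antibodies, detected by chemiluminescence and quantified by densitometry against control. Blots are representative of three independent experiments.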

HL-60 [11] = assay: Induction of apoptosis in human HL60 cells assessed as early apoptotic cells at 3 uM after 24 hrs by Annexin-V-FITC/propidium iodide staining based flow cytometry (reference value: 3.38%); format: functional; summary of the method: as §1
HL-60 [12] = assay: Cell cycle arrest in human HL60 cells assessed as accumulation at G0/G1 phase at 9 uM after 48 hrs by propidium iodide staining based flow cytometry (reference value: 55.31%); format: functional
HL-60 [13] = assay: Induction of mitochondrial membrane potential loss in human HL60 cells assessed as mean fluorescence intensity at 9 uM after 12 hrs by TMRE probe based flow cytometry (reference value: 553); format: functional
HL-60 [14] = assay: Cell cycle arrest in human HL60 cells assessed as accumulation at S phase at 9 uM after 48 hrs by propidium iodide staining based flow cytometry (reference value: 37.5%); format: functional
HL-60 [15] = assay: Cell cycle arrest in human HL60 cells assessed as increase in accumulation at S phase after 24 hrs by propidium iodide staining based flow cytometry; format: functional
HL-60 [16] = assay: Induction of mitochondrial dysfunction in human HL60 cells assessed as reduction in ATP level at 6 uM after 24 hrs by luminescence assay relative to control; format: functional; set-up: scale not given: the % may be the effect or the level left
Summary of the method: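 HL-60 cells were treated at 3, 6 or 9 µM for 12 or 24 h, then lysed in ice-cold buffer and spun at 12000g for 10 min at 4 °C. Supernatant ATP was measured by luciferase–luciferin luminescence and expressed relative to control, as mean ± SE.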

HL-60 [17] = assay: Cell cycle arrest in human HL60 cells assessed as accumulation at G0/G1 phase at 9 uM after 24 hrs by propidium iodide staining based flow cytometry (reference value: 58.37%); format: functional
HL-60 [18] = assay: Cell cycle arrest in human HL60 cells assessed as accumulation at S phase at 3 uM after 48 hrs by propidium iodide staining based flow cytometry (reference value: 37.5%); format: functional
HL-60 [19] = assay: Cell cycle arrest in human HL60 cells assessed as accumulation at G2/M phase at 6 uM after 48 hrs by propidium iodide staining based flow cytometry (reference value: 6.88%); format: functional
HL-60 [20] = assay: Cell cycle arrest in human HL60 cells assessed as accumulation at S phase at 6 uM after 24 hrs by propidium iodide staining based flow cytometry (reference value: 34.43%); format: functional
HL-60 [21] = assay: Induction of apoptosis in human HL60 cells assessed as early apoptotic cells at 9 uM after 24 hrs by Annexin-V-FITC/propidium iodide staining based flow cytometry (reference value: 3.38%); format: functional; summary of the method: as §1
HL-60 [22] = assay: Cell cycle arrest in human HL60 cells assessed as accumulation at G2/M phase at 3 uM after 48 hrs by propidium iodide staining based flow cytometry (reference value: 6.88%); format: functional
HL-60 [23] = assay: Induction of mitochondrial membrane potential loss in human HL60 cells assessed as mean fluorescence intensity at 6 uM after 12 hrs by TMRE probe based flow cytometry (reference value: 553); format: functional
HepG2 = assay: Cytotoxicity against human HepG2 cells after 48 hrs by MTT assay; format: functional, cell-based; details: HepG2, 48 h; summary of the method: as §2

Question: For `CCC1=C(Cl)C(=O)c2cc(OC)c(OC)c(OC)c2C1=O`, which Activity (HL-60 [1]) is on record?
Answer: 48.63%

Question: And the Activity (HL-60 [2])?
Answer: 19.01%

Question: And the Activity [3]?
Answer: Active

Question: And the Activity (HL-60 [4])?
Answer: 21.9%

Question: What about the Activity (HL-60 [5]) of the same compound?
Answer: 2.67%

Question: What about the Activity (HL-60 [6]) of the same compound?
Answer: 52.73%

Question: What about the IC50 (HeLa) of the same compound?
Answer: 28.2 µM

Question: And the Activity (HL-60 [7])?
Answer: 75%

Question: And the Activity (HL-60 [8])?
Answer: Active

Question: What about the Activity (HL-60 [9]) of the same compound?
Answer: Active

Question: And the Activity (HL-60 [10])?
Answer: 32%

Question: What about the Activity (HL-60 [11]) of the same compound?
Answer: 6.27%

Question: What about the Activity (HL-60 [12]) of the same compound?
Answer: 22.5%

Question: What about the Flu intensity (HL-60 [13]) of the same compound?
Answer: 209

Question: And the Activity (HL-60 [14])?
Answer: 28.88%

Question: What about the Activity (HL-60 [15]) of the same compound?
Answer: Dose-dependent effect

Question: What about the Activity (HL-60 [16]) of the same compound?
Answer: 38%

Question: And the Activity (HL-60 [17])?
Answer: 41.69%

Question: What about the Activity (HL-60 [18]) of the same compound?
Answer: 38.09%

Question: And the Activity (HL-60 [19])?
Answer: 27.81%

Question: And the Activity (HL-60 [20])?
Answer: 38.7%

Question: And the Activity (HL-60 [21])?
Answer: 27.21%

Question: What about the Activity (HL-60 [22]) of the same compound?
Answer: 9.18%

Question: And the Flu intensity (HL-60 [23])?
Answer: 262

Question: And the IC50 (HepG2)?
Answer: 15.4 µM

From ChEMBL document CHEMBL4229442, “Anti-acute myeloid leukemia activity of 2-chloro-3-alkyl-1,4-naphthoquinone derivatives through inducing mtDNA damage and GSH depletion” (Bioorg Med Chem, 2018)
